# In ChEMBL document CHEMBL1122917, “Vinblastin-23-oyl amino acid derivatives: chemistry, physicochemical data, toxicity, and antitumor activities against P388 and L1210 leukemias” (J Med Chem, 1985):
# How the values were obtained:
# Assay type in all cases: functional
# [1] = tested on: Mus musculus; test: Percent increase in life span of DBA2 mice after inoculation with L1210 leukemia intravenously at a dose of 50 mg/kg per day; conditions: route intravenous
# Method in brief: (§1)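 Female DBA2 mice inoculated iv on day 0 with 10^4 L1210 cells; drugs given iv as sulfate salts in physiological saline, mostly once on day 1. %ILS from all deaths and survivors as (T/C × 100) − 100; survivors scored on days 30 and 60.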
# [2] = tested on: Mus musculus; test: Percent increase in life span of DBA2 mice after inoculation with L1210 leukemia intravenously at a dose of 55 mg/kg per day; conditions: route intravenous; method in brief: as §1
# [3] = tested on: Mus musculus; test: Number of survivors on 60th day at dose 55 mg/kg/day in 10 mice implanted with P388 leukemia cell line
# [4] = tested on: Mus musculus; test: Number of survivors on 60th day at dose 60 mg/kg/day in 10 mice implanted with P388 leukemia cell line
# Method in brief: (§2)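 Female DBA2 mice inoculated iv on day 0 with 10^4 P388 cells; single iv treatment on day 1 with drug as sulfate salt in physiological saline. Survival followed; %ILS from all deaths and survivors as (T/C × 100) − 100, maximal MST 30 days; survivors counted on days 30 and 60. Most experiments confirmed three times.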
# [5] = tested on: Mus musculus; test: Percent increase in life span at dose 70 mg/kg/day in 10 mice implanted with P388 leukemia cell line; method in brief: as §2
# [6] = tested on: Mus musculus; test: Number of survivors of DBA2 mice on 30th day after inoculation with L1210 leukemia cell line intravenously at a dose of 50 mg/kg/day; 0/10; conditions: route intravenous
# [7] = tested on: Mus musculus; test: Number of survivors of DBA2 mice on 30th day after inoculation with L1210 leukemia cell line intravenously at a dose of 55 mg/kg/day; 0/10; conditions: route intravenous
# [8] = tested on: Mus musculus; test: Number of survivors on 60th day at dose 50 mg/kg/day in 10 mice implanted with P388 leukemia cell line
# [9] = tested on: Mus musculus; test: Percent increase in life span at dose 30 mg/kg/day in 10 mice implanted with P388 leukemia cell line; method in brief: as §2
# [10] = tested on: Mus musculus; test: Percent increase in life span at dose 40 mg/kg/day in 10 mice implanted with P388 leukemia cell line; method in brief: as §2
# [11] = tested on: Mus musculus; test: Percent increase in life span at dose 55 mg/kg/day in 10 mice implanted with P388 leukemia cell line; method in brief: as §2
# [12] = tested on: Mus musculus; test: Percent increase in life span at dose 60 mg/kg/day in 10 mice implanted with P388 leukemia cell line; method in brief: as §2
# [13] = tested on: Mus musculus; test: Number of survivors on 60th day at dose 40 mg/kg/day in 10 mice implanted with P388 leukemia cell line
# [14] = tested on: Mus musculus; test: Number of survivors on 30th day at dose 30 mg/kg/day in 10 mice implanted with P388 leukemia cell line
# [15] = tested on: Mus musculus; test: Number of survivors on 30th day at dose 40 mg/kg/day in 10 mice implanted with P388 leukemia cell line
# [16] = tested on: Mus musculus; test: Number of survivors on 30th day at dose 50 mg/kg/day in 10 mice implanted with P388 leukemia cell line
# [17] = tested on: Mus musculus; test: Number of survivors on 60th day at dose 30 mg/kg/day in 10 mice implanted with P388 leukemia cell line
# [18] = tested on: Mus musculus; test: Number of survivors on 60th day at dose 70 mg/kg/day in 10 mice implanted with P388 leukemia cell line; method in brief: as §2
# [19] = tested on: Mus musculus; test: Number of survivors on 30th day at dose 55 mg/kg/day in 10 mice implanted with P388 leukemia cell line
# [20] = tested on: Mus musculus; test: Number of survivors on 30th day at dose 60 mg/kg/day in 10 mice implanted with P388 leukemia cell line
# [21] = tested on: Mus musculus; test: Number of survivors of DBA2 mice on 60th day after inoculation with L1210 leukemia cell line intravenously at a dose of 50 mg/kg/day; 0/10; conditions: route intravenous
# [22] = tested on: Mus musculus; test: Number of survivors of DBA2 mice on 60th day after inoculation with L1210 leukemia cell line intravenously at a dose of 55 mg/kg/day; 0/10; conditions: route intravenous
# [23] = tested on: Mus musculus; test: Number of survivors on 30th day at dose 70 mg/kg/day in 10 mice implanted with P388 leukemia cell line
# [24] = tested on: Mus musculus; test: Percent increase in life span at dose 50 mg/kg/day in 10 mice implanted with P388 leukemia cell line; method in brief: as §2
# [25] = tested on: Mus musculus; test: Number of survivors on 60th day at dose 20 mg/kg/day in 10 mice implanted with P388 leukemia cell line; 0/10
# [26] = tested on: Mus musculus; test: Percent increase in life span at dose 20 mg/kg/day in 10 mice implanted with P388 leukemia cell line; method in brief: as §2
# [27] = tested on: Mus musculus; test: Number of survivors on 60th day at dose 50 mg/kg/day in 10 mice implanted with P388 leukemia cell line; 0/10
# [28] = tested on: Mus musculus; test: Number of survivors on 60th day at dose 40 mg/kg/day in 10 mice implanted with P388 leukemia cell line; 0/10
# [29] = tested on: Mus musculus; test: Number of survivors on 30th day at dose 20 mg/kg/day in 10 mice implanted with P388 leukemia cell line; 0/10
# [30] = tested on: Mus musculus; test: Number of survivors on 30th day at dose 40 mg/kg/day in 10 mice implanted with P388 leukemia cell line; 0/10
# [31] = tested on: Mus musculus; test: Number of survivors on 30th day at dose 50 mg/kg/day in 10 mice implanted with P388 leukemia cell line; 0/10
# [32] = tested on: Mus musculus; test: Number of survivors on 60th day at dose 10 mg/kg/day in 10 mice implanted with P388 leukemia cell line; 0/10
# [33] = tested on: Mus musculus; test: Number of survivors on 30th day at dose 10 mg/kg/day in 10 mice implanted with P388 leukemia cell line; 0/10
smiles,measurement,setting,value
CC[C@]1(O)C[C@@H]2C[N@](CCc3c([nH]c4ccccc34)[C@@](C(=O)OC)(c3cc4c(cc3OC)N(C)[C@@]3(C)[C@@](O)(C(=O)N[C@@H](Cc5c[nH]c6ccccc56)C(=O)OC)[C@H](O)[C@]5(CC)C=CCN6CC[C@]43[C@@H]65)C2)C1,ILS at 50 mg/kg/day,[1],47.4%
same,ILS at 55 mg/kg/day,[2],60.2%
same,Survivors,[3],1
same,Survivors,[4],2
same,ILS at 70 mg/kg/day,[5],145%
same,Survivors,[6],0
same,Survivors,[7],0
same,Survivors,[8],1
same,ILS at 30 mg/kg/day,[9],33.9%
same,ILS at 40 mg/kg/day,[10],42.8%
same,ILS at 55 mg/kg/day,[11],85.8%
same,ILS at 60 mg/kg/day,[12],132%
same,Survivors,[13],0
same,Survivors,[14],0
same,Survivors,[15],0
same,Survivors,[16],1
same,Survivors,[17],0
same,Survivors,[18],3
same,Survivors,[19],2
same,Survivors,[20],3
same,Survivors,[21],0
same,Survivors,[22],0
same,Survivors,[23],5
same,ILS at 50 mg/kg/day,[24],110%
CCOC(=O)[C@H](CCC(=O)O)NC(=O)[C@@]1(O)[C@H](O)[C@]2(CC)C=CCN3CC[C@@]4(c5cc([C@@]6(C(=O)OC)C[C@H]7C[N@](CCc8c6[nH]c6ccccc86)C[C@](O)(CC)C7)c(OC)cc5N(C)[C@@]14C)[C@@H]32,Survivors,[25],0
same,ILS at 20 mg/kg/day,[26],10%
same,Survivors,[27],0
same,ILS at 40 mg/kg/day,[10],34.5%
same,Survivors,[28],0
same,Survivors,[29],0
same,Survivors,[30],0
same,Survivors,[31],0
same,Survivors,[32],0
same,Survivors,[33],0
same,ILS at 50 mg/kg/day,[24],2.8%
